Assay results reported in ChEMBL document CHEMBL3351398, “Discovery of a Potent and Selective DGAT1 Inhibitor with a Piperidinyl-oxy-cyclohexanecarboxylic Acid Moiety” (ACS Med Chem Lett, 2014).

Tests used:
[1] = molecular target: T1, Diacylglycerol O-acyltransferase 1 (Homo sapiens, UniProt O75907); test: Inhibition of human DGAT1
T1 sequence (O75907 whole entry): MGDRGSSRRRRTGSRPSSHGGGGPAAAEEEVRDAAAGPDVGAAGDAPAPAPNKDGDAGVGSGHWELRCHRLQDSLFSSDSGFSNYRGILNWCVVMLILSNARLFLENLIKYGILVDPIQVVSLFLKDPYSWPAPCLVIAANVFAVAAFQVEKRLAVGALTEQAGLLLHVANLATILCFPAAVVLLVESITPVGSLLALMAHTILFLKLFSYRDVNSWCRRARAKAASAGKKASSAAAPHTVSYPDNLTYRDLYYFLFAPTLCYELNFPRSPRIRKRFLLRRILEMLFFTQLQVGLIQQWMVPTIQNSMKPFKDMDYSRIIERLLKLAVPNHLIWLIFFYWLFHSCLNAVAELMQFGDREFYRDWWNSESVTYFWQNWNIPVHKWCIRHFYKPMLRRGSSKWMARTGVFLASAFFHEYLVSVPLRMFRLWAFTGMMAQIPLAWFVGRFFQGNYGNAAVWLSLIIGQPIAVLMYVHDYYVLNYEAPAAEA

Mus musculus = test: Inhibition of plasma triglyceride accumulation in mouse at 10 mg/kg, po dosed 2 hrs before lipid challenge and measured at 18 hrs by lipid tolerance test; format: functional
Outline: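 Mouse lipid tolerance test measuring plasma triglyceride excursion. Dosing was 10 mpk oral, with triglyceride reduction read at 18 h.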

[2] = molecular target: Voltage-gated inwardly rectifying potassium channel KCNH2 (Homo sapiens, UniProt Q12809); test: Displacement of radiolabeled MK499 from human ERG
Outline: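 hERG off-target activity was measured in a competitive binding assay against radiolabeled MK-499. The value is reported as Ki.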

[3] = Unbound fraction in mouse plasma; format: ADME, cell-free
[4] = Unbound fraction in human plasma; format: ADME, cell-free
[5] = Plasma concentration in Sprague-Dawley rat at 1 mg/kg, po dosed 2 hrs before lipid challenge and measured at 4 hrs by lipid tolerance test; format: ADME, organism-based; set-up: dose 1 mg/kg, route oral
Outline: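 Rat lipid tolerance test at oral doses of 1 and 3 mpk. Reduction of lipid excursion was normalized to a reference DGAT1 inhibitor given at 10 mpk, set as 100%. Plasma drug levels were the parent and its cis isomer combined, measured 4 h after oral dosing.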

Salmonella typhimurium [6] = test: Induction of mutagenicity in Salmonella typhimurium TA98 assessed as increase in number of revertants in absence of metabolic activation; format: toxicity, organism-based; settings: salmonella enterica subsp. enterica serovar typhimurium
Outline: (§1)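 Microbial reverse-mutation (Ames) test in strains TA1535, TA98 and TA100, with and without metabolic activation. The concentration range was 30 to 5000 μg/plate. A positive call required a 2-fold or greater increase in revertants relative to the solvent control.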

Salmonella typhimurium [7] = test: Induction of mutagenicity in Salmonella typhimurium TA100 assessed as increase in number of revertants in presence of metabolic activation; format: toxicity, organism-based; settings: salmonella enterica subsp. enterica serovar typhimurium; outline: as §1
Salmonella typhimurium [8] = test: Induction of mutagenicity in Salmonella typhimurium TA100 assessed as increase in number of revertants in absence of metabolic activation; format: toxicity, organism-based; settings: salmonella enterica subsp. enterica serovar typhimurium; outline: as §1
[9] = Clearance in Sprague-Dawley rat at 1 mg/kg, iv or 2 mg/kg, po; format: ADME, organism-based; settings: in vivo
[10] = AUC in Sprague-Dawley rat at 2 mg/kg, po; format: ADME, organism-based; set-up: dose 2 mg/kg, route oral; settings: plasma
Rattus norvegicus = test: AUC in Sprague-Dawley rat assessed as cis-4-((1-(5-(5-(trifluoromethyl)-1H-benzo[d]imidazol-2-yl)pyridin-2-yl)piperidin-4-yl)oxy)cyclohexanecarboxylic acid rat at 2 mg/kg, po; format: ADME, organism-based, Plasma; set-up: dose 2 mg/kg, route oral; settings: in vivo
[11] = Clearance in Beagle dog at 1 mg/kg, iv or 4 mg/kg, po; format: ADME, organism-based, Canis lupus familiaris; settings: in vivo
Outline: (§2)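 Single-dose pharmacokinetics. Beagle dogs were dosed at 1 mg/kg iv as a solution in 30% captisol (pH 8) and at 4 mg/kg po in 0.5 methylcellulose.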

[12] = Volume of distribution at steady state in Beagle dog at 1 mg/kg, iv or 4 mg/kg, po; format: ADME, organism-based, Canis lupus familiaris; settings: in vivo, read-out: Vdss
Outline: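 Beagle dogs were dosed 1 mg/kg iv as a solution in 30% captisol (pH 8) and 4 mg/kg po in methylcellulose. Pharmacokinetic parameters were derived from these dosings.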

Canis familiaris = test: AUC in Beagle dog assessed as cis-4-((1-(5-(5-(trifluoromethyl)-1H-benzo[d]imidazol-2-yl)pyridin-2-yl)piperidin-4-yl)oxy)cyclohexanecarboxylic acid at 4 mg/kg, po; format: ADME, organism-based, Canis lupus familiaris, Plasma; set-up: dose 4 mg/kg, route oral; settings: in vivo; outline: as §2
[13] = Drug level in small intestine of C57BL/6 mouse at 10 mg/kg, po after 3 hrs; format: ADME, organism-based; set-up: dose 10 mg/kg, route oral; settings: read-out: Drug uptake
Outline: (§3)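 Tissue distribution in C57BL/6 mice. A single oral dose of 10 mg/kg was given as a solution in EtOH/PEG400/water (10:50:40). Parent and its cis isomer were both measured, in μM, in plasma, liver, small intestine, adipose fat and skin at 3 h and 24 h.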

[14] = Drug level in skin of C57BL/6 mouse at 10 mg/kg, po after 3 hrs; format: ADME, organism-based, Zone of skin; set-up: dose 10 mg/kg, route oral; settings: read-out: Drug uptake; outline: as §3
[15] = Drug level in liver of C57BL/6 mouse at 10 mg/kg, po after 24 hrs; format: ADME, organism-based; set-up: dose 10 mg/kg, route oral; settings: read-out: Drug uptake; outline: as §3
[16] = Drug level in small intestine of C57BL/6 mouse at 10 mg/kg, po after 24 hrs; format: ADME, organism-based; set-up: dose 10 mg/kg, route oral; settings: read-out: Drug uptake; outline: as §3
[17] = Drug level in skin of C57BL/6 mouse at 10 mg/kg, po after 24 hrs; format: ADME, organism-based, Zone of skin; set-up: dose 10 mg/kg, route oral; settings: read-out: Drug uptake; outline: as §3
Plasma [18] = test: Drug level in plasma of C57BL/6 mouse assessed as cis-4-((1-(5-(5-(trifluoromethyl)-1H-benzo[d]imidazol-2-yl)pyridin-2-yl)piperidin-4-yl)oxy)cyclohexanecarboxylic acid level at 10 mg/kg, po after 24 hrs; format: ADME, organism-based; set-up: dose 10 mg/kg, route oral; settings: in vivo; outline: as §3
Intestine [19] = test: Drug level in small intestine of C57BL/6 mouse assessed as cis-4-((1-(5-(5-(trifluoromethyl)-1H-benzo[d]imidazol-2-yl)pyridin-2-yl)piperidin-4-yl)oxy)cyclohexanecarboxylic acid level at 10 mg/kg, po after 24 hrs; format: ADME, organism-based; set-up: dose 10 mg/kg, route oral; settings: in vivo, read-out: Drug uptake; outline: as §3
[20] = Drug level in adipose fat of C57BL/6 mouse assessed as cis-4-((1-(5-(5-(trifluoromethyl)-1H-benzo[d]imidazol-2-yl)pyridin-2-yl)piperidin-4-yl)oxy)cyclohexanecarboxylic acid level at 10 mg/kg, po after 24 hrs; format: ADME, organism-based, Adipose tissue; set-up: dose 10 mg/kg, route oral; settings: in vivo, read-out: Drug uptake; outline: as §3
Zone of skin = test: Drug level in skin of C57BL/6 mouse assessed as cis-4-((1-(5-(5-(trifluoromethyl)-1H-benzo[d]imidazol-2-yl)pyridin-2-yl)piperidin-4-yl)oxy)cyclohexanecarboxylic acid level at 10 mg/kg, po after 24 hrs; format: ADME, organism-based; set-up: dose 10 mg/kg, route oral; settings: in vivo, read-out: Drug uptake; outline: as §3
Plasma [21] = test: Drug level in plasma of C57BL/6 mouse assessed as cis-4-((1-(5-(5-(trifluoromethyl)-1H-benzo[d]imidazol-2-yl)pyridin-2-yl)piperidin-4-yl)oxy)cyclohexanecarboxylic acid level at 10 mg/kg, po after 3 hrs; format: ADME, organism-based; set-up: dose 10 mg/kg, route oral; settings: in vivo; outline: as §3
Liver = test: Drug level in liver of C57BL/6 mouse assessed as cis-4-((1-(5-(5-(trifluoromethyl)-1H-benzo[d]imidazol-2-yl)pyridin-2-yl)piperidin-4-yl)oxy)cyclohexanecarboxylic acid level at 10 mg/kg, po after 3 hrs; format: ADME, organism-based; set-up: dose 10 mg/kg, route oral; settings: in vivo, read-out: Drug uptake; outline: as §3
Intestine [22] = test: Drug level in small intestine of C57BL/6 mouse assessed as cis-4-((1-(5-(5-(trifluoromethyl)-1H-benzo[d]imidazol-2-yl)pyridin-2-yl)piperidin-4-yl)oxy)cyclohexanecarboxylic acid level at 10 mg/kg, po after 3 hrs; format: ADME, organism-based; set-up: dose 10 mg/kg, route oral; settings: in vivo, read-out: Drug uptake; outline: as §3

Voltage-gated inwardly rectifying potassium channel KCNH2, sequence (Q12809 whole entry): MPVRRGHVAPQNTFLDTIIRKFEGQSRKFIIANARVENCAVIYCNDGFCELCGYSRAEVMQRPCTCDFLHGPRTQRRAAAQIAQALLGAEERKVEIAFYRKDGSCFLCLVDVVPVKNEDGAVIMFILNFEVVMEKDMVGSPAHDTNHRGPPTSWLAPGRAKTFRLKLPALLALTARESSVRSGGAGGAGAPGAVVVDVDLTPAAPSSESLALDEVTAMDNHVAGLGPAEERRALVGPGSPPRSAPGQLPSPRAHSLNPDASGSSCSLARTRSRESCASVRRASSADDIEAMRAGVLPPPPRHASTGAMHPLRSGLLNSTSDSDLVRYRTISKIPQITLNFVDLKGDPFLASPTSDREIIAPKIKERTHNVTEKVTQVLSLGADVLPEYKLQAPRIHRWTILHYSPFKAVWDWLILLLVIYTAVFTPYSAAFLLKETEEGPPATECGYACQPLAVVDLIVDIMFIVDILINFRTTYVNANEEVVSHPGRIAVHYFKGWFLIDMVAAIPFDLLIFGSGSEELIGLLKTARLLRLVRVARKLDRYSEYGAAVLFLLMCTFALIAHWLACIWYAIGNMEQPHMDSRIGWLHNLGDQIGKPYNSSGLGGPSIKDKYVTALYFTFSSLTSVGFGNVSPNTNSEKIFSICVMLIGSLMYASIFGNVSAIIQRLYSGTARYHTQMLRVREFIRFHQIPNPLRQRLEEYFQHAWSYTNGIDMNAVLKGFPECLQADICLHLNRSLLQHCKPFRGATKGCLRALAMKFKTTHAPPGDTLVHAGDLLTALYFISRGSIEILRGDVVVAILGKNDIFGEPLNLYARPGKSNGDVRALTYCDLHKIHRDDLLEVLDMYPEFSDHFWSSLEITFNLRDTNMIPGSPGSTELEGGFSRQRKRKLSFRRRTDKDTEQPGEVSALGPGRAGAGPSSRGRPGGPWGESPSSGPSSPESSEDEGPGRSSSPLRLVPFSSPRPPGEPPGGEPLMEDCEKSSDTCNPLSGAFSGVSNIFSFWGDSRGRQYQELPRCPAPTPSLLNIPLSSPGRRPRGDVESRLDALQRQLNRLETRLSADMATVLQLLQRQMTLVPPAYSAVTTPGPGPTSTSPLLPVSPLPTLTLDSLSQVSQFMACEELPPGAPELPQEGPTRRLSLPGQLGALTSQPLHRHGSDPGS

IC50 [1]: 3.9 nM
fraction unbound [3]: 0.078
fraction unbound [4]: 0.09
clearance [9]: 5.82 mL/min/kg
AUC [10]: 1 µM·h
AUC (Rattus norvegicus): 0.97 µM·h
clearance [11]: 88.9 mL/min/kg
Vd [12]: 4.54 L/kg
AUC (Canis familiaris): 0.11 µM·h
concentration at 3 h [13]: 36.6 µM
concentration at 3 h [14]: 404 nM
concentration at 24 h [15]: 4.02 µM
concentration at 24 h [16]: 711 nM
concentration at 24 h [17]: 167 nM
concentration (Plasma [18]): < 10 nM
concentration (Intestine [19]): 76 nM
concentration [20]: < 10 nM
concentration (Zone of skin): 18 nM
concentration (Plasma [21]): 54 nM
concentration (Liver): 6.91 µM
concentration (Intestine [22]): 5.03 µM
Structure (SMILES): O=C(O)[C@H]1CC[C@H](OC2CCN(c3ccc(-c4nc5cc(C(F)(F)F)ccc5[nH]4)cn3)CC2)CC1
inhibition in vivo at 10 mg/kg (Mus musculus): 89%
Ki [2]: 10 µM
concentration at 4 h [5]: 20 nM
Activity (Salmonella typhimurium [6]): Non-toxic
Activity (Salmonella typhimurium [7]): Non-toxic
Activity (Salmonella typhimurium [8]): Non-toxic
